Rows were chosen to be rich in hits. Some 3.5% of all compounds tested hit in one or more screens of this group.
thrombin 1536: blocks human thrombin protease activity | P00734 | alpha-thrombin, Boc-VPR-AMC fluorogenic substrate cleavage | inhibition, % at 5 µM | 220,000 tested, 0.26% active | AID 1046;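 active = inhibition at or above 40%; inactive = inhibition below 40%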
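Test system: human alpha-thrombin; medium: pH 7.5 Tris-saline with Tween 20; times: reaction at room temperature; signal: AMC fluorescence at 355 nm excitation and 460 nm emission; also added: Boc-VPR-AMC substrate, 15 µM final; dosing: one concentration per compound, 5 µM, with 0.2% DMSO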
hK5 inh: inhibitors of human kallikrein 5; Q9Y337; recombinant hK5, fluorogenic AMC substrate cleavage; inhibition, % at 5 µM; 210,000 tested, 0.59% active; AID 873;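 active = inhibition of 40% or more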
Target sequence (Q9Y337 67-293 limits assumed): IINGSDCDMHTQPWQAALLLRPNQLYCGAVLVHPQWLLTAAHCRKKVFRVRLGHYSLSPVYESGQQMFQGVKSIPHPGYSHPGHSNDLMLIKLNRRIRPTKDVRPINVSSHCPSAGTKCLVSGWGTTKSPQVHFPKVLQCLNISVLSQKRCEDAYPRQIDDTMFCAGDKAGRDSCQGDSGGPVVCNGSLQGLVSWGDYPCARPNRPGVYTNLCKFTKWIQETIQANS
STAT3 act-1: STAT3 signaling activation | U3A cells, IL-6 STAT3-luciferase reporter, luminescence; 100% = signal with IL-6 EC80 alone | activation (% of control), % at 5.6 µM | 190,000 tested, 0.91% active | AID 871;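 active = activation above the screen-wide mean of compound activation plus 3 SD, cut at about 130% in these data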
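Assay system – human STAT1-deficient U3A cells with stable STAT3-luciferase reporter · Also added – IL-6 (33 ng/mL) · Schedule – compound 1 h, then IL-6 6 h at 37 °C · Technique – reporter luminescence signal · Evaluation – % activation versus median of IL-6-stimulated wells · Benchmarks – IL-6-only wells as 100% reference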
FXIIa inh: blocks human coagulation factor XIIa protease activity; inhibition, % at 5 µM; 220,000 tested, 0.3% active; purified FXIIa, Boc-QGR-AMC fluorogenic substrate, 2 h; P00748; AID 800; in the data active = inhibition above about 40%
FXIa inh: inhibitors of human coagulation factor XIa. P03951. purified FXIa, Boc-Glu-Ala-Arg-AMC fluorogenic substrate. inhibition, % at 5 µM. 220,000 tested, 0.14% active;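 active = inhibition of at least 40%; inactive = inhibition below 40%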;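 also: fluorescence of freed AMC excited at 355 nm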
AHR act: activates the human aryl hydrocarbon receptor; 320,000 tested, 2.5% active; AHR-responsive luciferase reporter cells, luminescence; activation, % at 5 µM; in the data active = activation above about 47%
STAT3 act-2: STAT3 activation, confirmation assay | U3A STAT3-luciferase reporter, IL-6 potentiation, luminescence; U3A cells lack STAT1; 100 means same as IL-6 alone | shares compounds with STAT3 act-1 | potentiation (% of control), % at 5.7 µM | AID 1267 | 1,200 tested, 64% active;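 active = percent activation of the STAT3 luciferase reporter above a set limit taken from the earlier primary screen, cut at about 130% in these data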
NFkB act STAT3ct: activates NF-kappaB, counter-screen to STAT3 activators. 1,200 tested, 11% active. activation (% of control), % at 5.7 µM. shares compounds with STAT3 act-1. human cells, NF-kappaB reporter activation; in the data active = activation above about 120%;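 also: reporter induced by TNF-alpha stimulation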
STAT1 act STAT3c: activates STAT1, counter-screen to STAT3 activators; shares compounds with STAT3 act-1; NIH 3T3 STAT1-luciferase reporter, IFN-gamma, luminescence; activation (% of control), % at 5.7 µM; 1,200 tested, 13% active; AID 1318;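 active = activation above the solvent-only control well mean plus 3 SD, set per screening run, cut at about 120% in these data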
AHR act confirm: confirmation of human aryl hydrocarbon receptor activators | shares compounds with AHR act | human cells, AHR-responsive luciferase reporter, luminescence | activation, % at 9 µM | 2,300 tested, 87% active | AID 2845; in the data active = activation above about 49%;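 also: HepG2 hepatoma cells carrying a DRE-driven firefly luciferase reporter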
PXR act counter: PXR activation, counter-screen for AHR activators | 2,300 tested, 88% active | cell-based PXR reporter, luciferase luminescence | activation, % at 11.6 µM | shares compounds with AHR act; in the data active = activation above about 11%;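 also: human hepatoma DPX-2 cells expressing full-length human PXR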
Target sequence (O75469 whole entry, looked up): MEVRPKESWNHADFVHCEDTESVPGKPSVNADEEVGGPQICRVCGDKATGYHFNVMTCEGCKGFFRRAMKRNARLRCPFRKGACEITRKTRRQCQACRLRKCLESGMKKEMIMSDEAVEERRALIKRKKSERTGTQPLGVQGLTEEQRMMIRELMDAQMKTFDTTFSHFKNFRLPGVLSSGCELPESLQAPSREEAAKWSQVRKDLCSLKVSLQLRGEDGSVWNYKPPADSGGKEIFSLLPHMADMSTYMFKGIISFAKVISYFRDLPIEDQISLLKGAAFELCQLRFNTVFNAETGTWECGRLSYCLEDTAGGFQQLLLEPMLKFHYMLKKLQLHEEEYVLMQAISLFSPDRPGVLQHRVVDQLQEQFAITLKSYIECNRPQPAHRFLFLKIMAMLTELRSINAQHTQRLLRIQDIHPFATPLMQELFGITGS
Hits are given with their value; i = inactive; nt = no result shown.

SMILES | thrombin 1536 | hK5 inh | STAT3 act-1 | FXIIa inh | FXIa inh | AHR act | others
COC(=O)C1=C(c2ccc(OC)c(OC)c2)C[C@@H]2CC[C@H]1N2C(=O)N1CCCCC1 | nt | nt | nt | nt | nt | i
C=CCN(CC=C)Cc1c[nH]c2ccccc12 | i | i | 147 | i | i | i | STAT3 act-2=134;NFkB act STAT3ct=i;STAT1 act STAT3c=i
COC(=O)C1=C(c2ccc(C(C)=O)cc2)C[C@@H]2CC[C@H]1N2C(=O)NCCOc1ccccc1Cl | nt | nt | nt | nt | nt | i
c1ccc2[nH]c(CCNC3CCCCC3)nc2c1 | i | i | 137 | i | i | i | STAT3 act-2=i;NFkB act STAT3ct=i;STAT1 act STAT3c=i
Cc1ccc(OCCn2cccc2/C=C2/C(=O)NC(=O)N(Cc3ccco3)C2=O)cc1 | i | i | nt | i | i | i
O=C(c1ccc(-c2ccccc2)cc1)C1CCCN(Cc2ccn[nH]2)C1 (stereo not given) | i | i | i | i | i | i
CCCCn1c(=O)c(C(=O)Nc2ccccc2)c(O)c2ccccc21 | i | i | 154 | i | i | i | STAT3 act-2=161;NFkB act STAT3ct=i;STAT1 act STAT3c=i
CN(C)C(=O)Oc1ccc(Cl)c2ccccc12 | i | i | i | i | i | i
COc1cc2c(cc1/C=C/[N+](=O)[O-])OCO2 | i | 40 | i | i | 42 | nt
O=P(C(c1c[nH]c2ccccc12)N1CCOCC1)(N1CCOCC1)N1CCOCC1 (stereo not given) | i | 43 | i | i | i | i
CN1CCN(c2ncnc(Cl)c2N)CC1 | i | i | i | 103 | i | nt
CNC(=O)Oc1cccc(-c2cn3cc(Cl)ccc3n2)c1 | i | i | i | i | i | 96 | AHR act confirm=i;PXR act counter=13
O=C1NC(=O)C(Cc2cccs2)C(=O)N1 | i | 78 | i | i | i | i
Cc1ccc2c(c1)C1CN(C)CCC1N2C(=O)c1cn(-c2ccccc2)nc1-c1ccccc1 (stereo not given) | 80 | i | i | i | i | i
Cc1ccc(-c2nc(N(C)C3CCN(C)CC3)c3ccccc3n2)cc1 | i | i | 172 | i | i | i | STAT3 act-2=155;NFkB act STAT3ct=i;STAT1 act STAT3c=i
O=c1c2ccccc2nc(/C=C/c2ccccc2O)n1-c1ccccc1O | nt | nt | nt | nt | nt | 47
Cc1cc([N+](=O)[O-])c2ccccc2[n+]1[O-] | i | i | nt | i | i | i
O=S(=O)(c1ccccc1)N1CCN2CCCC2C1 (stereo not given) | nt | nt | nt | nt | nt | i
Cc1cc(N2CCCC2)ccc1C=C(C#N)C#N | i | 48 | i | i | i | i
CC(=O)OC1=CC[C@H]2[C@@H]3CC[C@H]4C[C@H](OC(C)=O)[C@@H](OC(C)=O)C[C@]4(C)[C@H]3CC[C@]12C | nt | nt | nt | nt | nt | i
O=c1c2ccccc2nc(-c2ccccc2)n1-c1ccccc1O | nt | nt | nt | nt | nt | 63
Clc1ccc2c(N3CCNCC3)ccnc2c1 | i | 41 | i | i | i | i
CCOC(=O)c1c(C)n(Cc2ccco2)c2c1cc(O)c1ccccc12 | i | i | i | i | i | 51
CCCCN1C(=O)NC(=O)C2(Cc3c(nc4ccccn4c3=O)N3CCc4ccccc4C32)C1=O (stereo not given) | 45 | i | 142 | i | i | i | STAT3 act-2=143;NFkB act STAT3ct=i;STAT1 act STAT3c=i
CCCCn1c(=O)c(C(=O)NCc2ccccc2)c(O)c2ccccc21 | nt | nt | nt | nt | nt | i
SMILES | thrombin 1536 | hK5 inh | STAT3 act-1 | FXIIa inh | FXIa inh | AHR act | others
CN1C(=O)C(Cc2cccs2)C(=O)N(C)C1=O | i | i | i | i | i | i
C[C@]12CCC(=O)C[C@H]1CC[C@@H]1[C@@H]2CC[C@]2(C)[C@@H](O)CC[C@@H]12 | nt | nt | nt | nt | nt | i
CN(C)Cc1c[nH]c2ccccc12 | nt | nt | nt | nt | nt | i
CC(=Nc1c(C)n(C)n(-c2ccccc2)c1=O)c1c(O)n(Cc2ccccc2)c(=O)[nH]c1=O | i | i | 156 | i | i | i | STAT3 act-2=i;NFkB act STAT3ct=i;STAT1 act STAT3c=i
CN(C)C(=O)Oc1ccc(Br)cc1C(=O)Nc1ccc(F)c(Cl)c1 | i | i | nt | i | i | 67
CCOC(=O)c1c(C)n(Cc2ccco2)c2ccc(OC)cc12 | i | i | i | i | i | i
CSc1ccc(C(=O)C2CCCN(Cc3cc4ccccc4[nH]3)C2)cc1 (stereo not given) | i | i | 141 | i | i | i | STAT3 act-2=149;NFkB act STAT3ct=i;STAT1 act STAT3c=i
COC(=O)c1ccccc1-n1c(C)nc2ccccc2c1=O | i | 82 | i | i | i | i
O=[N+]([O-])c1ccc(N2CCNCC2)c(Cl)c1 | i | i | i | i | i | i
Cc1ccc2c(c1)C1CN(C)CCC1N2C(=O)c1cccnc1Cl (stereo not given) | i | i | nt | i | i | i
CCCCCn1c(=O)c(C(=O)NC(C)c2ccccc2)c(O)c2ccccc21 (stereo not given) | nt | nt | nt | nt | nt | i
Cc1nn(Cc2ccccc2)c(C)c1C(=O)OCC(=O)Nc1ccccc1SCC#N | i | i | 138 | i | i | i | STAT3 act-2=i;NFkB act STAT3ct=i;STAT1 act STAT3c=i
COc1ccccc1N=Cc1c(O)n(C)c(=O)n(C)c1=O | i | i | i | i | i | 73
c1ccc2c(CCNC3CCCCC3)c[nH]c2c1 | i | i | i | i | i | i
Cc1cccc(N2C(=O)NC(=O)C3(Cc4cc(C)ccc4N(C)C3)C2=O)c1 (stereo not given) | i | i | i | i | i | i
Cc1nn(Cc2ccccc2)c(Cl)c1C(=O)NC1CCCc2ccccc21 (stereo not given) | i | i | i | i | i | i
NC1=Nc2ccccc2Oc2ccccc21 | i | i | i | i | i | i
CCCC/C(=N\O)c1c[nH]c2ccccc12 | i | i | 141 | i | i | i | STAT3 act-2=155;NFkB act STAT3ct=i;STAT1 act STAT3c=i
O=C(/C=C/c1c[nH]c2ccccc12)c1c(O)n(CCc2ccccc2)c(=O)[nH]c1=O | i | i | nt | i | i | i
Cn1cccc1/C=C1\C(=O)NC(=O)N(Cc2ccco2)C1=O | i | i | 146 | i | i | nt | STAT3 act-2=i;NFkB act STAT3ct=i;STAT1 act STAT3c=i
CN1CCN(c2ncnc3ccc(Br)cc23)CC1 | i | i | i | i | i | i
Cc1ccccc1-[n+]1c(-c2ccccc2)cc(-c2ccccc2)cc1-c1ccccc1 | nt | nt | nt | nt | nt | i
COc1ccc2c(c1)CC1(CN2C)C(=O)NC(=O)N(c2ccc(F)cc2)C1=O (stereo not given) | i | i | 150 | i | i | 72 | STAT3 act-2=134;NFkB act STAT3ct=i;STAT1 act STAT3c=i
